IMP-1 inh – inhibitors of Pseudomonas aeruginosa IMP-1 metallo-beta-lactamase; purified IMP-1, nitrocefin hydrolysis, epi-absorbance fluorescence; inhibition, % at 5.6 µM; 0.45% of 290,000 active;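 active means inhibition above the mean plus 3 SD of all compounds in the same screening run, cut at about 4.5% in these data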;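 further: 0% = IMP-1 with DMSO and 100% = DMSO wells lacking enzyme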
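System: purified IMP-1; amount: IMP-1 0.2 nM before substrate addition; compound: single dose, 5.6 µM; times: 25 °C, 15 min preincubation, 25 min reaction; signal: Epi-absorbance via hydrolysed-nitrocefin quenching of white-plate fluorescence, 480/530 nm, EDTA stop; benchmarks: DMSO with and without IMP-1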
MIN6 prolif – inducers of beta-cell replication in MIN6 cells | MIN6 cells proliferation, ATPlite luminescence, 48 h; cells starved in 0.2% serum; 100% = growth in 10% serum | proliferation, % at 10 µM | 0.29% of 330,000 active | AID 2380;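 active means compounds whose signal lies at least 3.5 SD above the mean of all wells on their plate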;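 further: 0% = DMSO-treated cells in low-serum medium and 100% = 10% serum control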
ATG4B inhibitor – blocks human ATG4B protease cleavage of LC3 substrate. Q9Y4P1. ATG4B cleavage of LC3-PLA2, NBD-HPC fluorescence, 1 h. inhibition, % at 8.33 µM. 0.51% of 340,000 active; in the data active means inhibition above about 40%
VIM-2 inh – blocks Pseudomonas aeruginosa VIM-2 metallo-beta-lactamase | purified VIM-2, nitrocefin hydrolysis, epi-absorbance fluorescence | inhibition, % at 5.6 µM | 0.89% of 290,000 active;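 active means inhibition above the mean of all tested compounds plus 3 SD, cutoff set per screening run, cut at about 7.5% in these data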;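 further: red hydrolysis product quenches plate fluorescence so inhibitors raise well fluorescence; 0% = enzyme with DMSO and 100% = DMSO without enzyme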
PvdQ inh – blocks Pseudomonas aeruginosa PvdQ acylase activity; 0.063% of 340,000 active; inhibition, % at 10 µM; purified PvdQ acylase, fluorescence plate reader; in the data active means inhibition above about 30%, passing the limit was not always enough;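 further: 0% = vehicle neutral wells and 100% = reference inhibitor wells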
HKDC1 inhibitor – blocks human hexokinase HKDC1 activity. Q2TB90. recombinant HKDC1, G6PDH/diaphorase resazurin coupled fluorescence. AID 493160. inhibition, % at 20 µM. 0.16% of 340,000 active;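 active means inhibition above about 35% when tested at 20 µM, limit read from the data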;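 further: plate controls were DMSO wells with enzyme for no effect and DMSO wells lacking enzyme for full effect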
Target sequence (Q2TB90 whole entry, looked up): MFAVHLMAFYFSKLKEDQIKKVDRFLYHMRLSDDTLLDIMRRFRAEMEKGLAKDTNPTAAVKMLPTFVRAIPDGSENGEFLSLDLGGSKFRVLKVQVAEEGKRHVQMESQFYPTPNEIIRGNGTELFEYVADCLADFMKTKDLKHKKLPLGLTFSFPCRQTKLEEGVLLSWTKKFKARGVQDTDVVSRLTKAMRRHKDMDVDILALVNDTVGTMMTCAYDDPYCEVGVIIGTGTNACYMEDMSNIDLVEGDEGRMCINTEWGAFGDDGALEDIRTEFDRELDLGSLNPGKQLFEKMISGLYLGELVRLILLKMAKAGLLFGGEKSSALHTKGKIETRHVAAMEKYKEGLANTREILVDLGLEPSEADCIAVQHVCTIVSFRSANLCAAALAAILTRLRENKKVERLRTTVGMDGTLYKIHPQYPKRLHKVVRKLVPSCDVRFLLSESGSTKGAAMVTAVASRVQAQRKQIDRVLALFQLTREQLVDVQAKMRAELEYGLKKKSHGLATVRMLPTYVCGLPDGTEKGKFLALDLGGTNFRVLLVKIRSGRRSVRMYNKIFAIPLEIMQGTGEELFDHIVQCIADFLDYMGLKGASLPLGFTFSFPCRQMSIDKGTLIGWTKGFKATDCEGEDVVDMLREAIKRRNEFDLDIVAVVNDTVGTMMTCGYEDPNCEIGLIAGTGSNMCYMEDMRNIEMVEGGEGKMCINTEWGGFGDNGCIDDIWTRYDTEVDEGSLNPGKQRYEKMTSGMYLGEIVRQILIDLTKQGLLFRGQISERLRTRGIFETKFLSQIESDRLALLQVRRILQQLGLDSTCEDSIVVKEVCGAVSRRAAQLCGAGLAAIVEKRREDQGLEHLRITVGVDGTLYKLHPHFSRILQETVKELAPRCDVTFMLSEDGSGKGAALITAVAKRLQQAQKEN
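System: Recombinant HKDC1 hexokinase | Amount: HKDC1 at 5 µg/mL | Reagent: Glucose with 1 mM ATP | Doses: Single 20 µM dose | Incubation: Reaction time 90 min, room temperature, protected from light | Signal: Coupled resazurin fluorescence, excitation 525 nm, emission 613 nm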
An asterisk follows results filed as active; i = inactive; . = not tested or not shown; ! = not confirmed by another sample. Hits are enriched below; roughly 2% of the tested compounds scored in any of these assays.

SMILES | IMP-1 inh | MIN6 prolif | ATG4B inhibitor | VIM-2 inh | PvdQ inh | HKDC1 inhibitor
O=S(=O)(Nc1ccccc1N1CCCCC1)c1ccc(F)cc1 | 4.7* | -2 | 1 | 0 | -9 | 2
CCN1/C(=C/C=C/c2oc3ccc(-c4ccccc4)cc3[n+]2CC)Oc2ccc(-c3ccccc3)cc21 | 4.6* | -7 | 37 | -1 | -11 | 30
COC(=O)[C@@H](Cc1ccccc1)NC(=O)Cn1cnc2c(SC)nc(N)nc21 | . | 0 | . | . | -12 | -1
O=C(NN1C(=O)C2C(c3ccccc3)C=CC(c3ccccc3)C2C1=O)c1ccccc1 (stereo not drawn) | 34* | -4 | 20 | 2 | -2 | 12
Cc1cc(=O)oc2cc(NC(=O)C(C)Oc3ccc(F)cc3)ccc12 (stereo not drawn) | . | 0 | -7 | . | -9 | -1
COC(=O)c1ccc(NC(=O)c2ccc(F)cc2)o1 | -2 | -2 | 3 | -2 | -3 | -5
CN(C)S(=O)(=O)c1cccc(NC(=S)NC2CCCCC2)c1 | -1 | 4 | 1 | -2 | -14 | -3
Cc1cccn2c(=O)c3cc(C(=O)N4CCCCC4)sc3nc12 | -2 | -1 | 3 | 12* | -13 | 2
Cc1ccc(-c2nc3ncccc3o2)cc1NC(=O)c1ccc2c(c1)OCO2 | . | . | -2 | . | -9 | -1
COc1ccccc1OCCNC(=O)c1ccccc1OCc1c(C)noc1C | . | 4 | -6 | . | 2 | 0
COc1ccccc1NC(=O)Nc1nn(C)c2cccc(N(C)C)c12 | -4 | -3 | -6 | -2 | -6 | 12
Cn1c(C(=O)NCCN2CCN(c3ccccc3F)CC2)cc2c(=O)n(C)c3ccccc3c21 | -1 | 3 | -3 | 8.8* | -6 | 3
COc1ccccc1N=C(C)C1=C(O)CSC1=O | 5.6* | -3 | 4 | -3 | 14 | 0
COCC(=O)OCC(=O)N1N=C(c2ccc(Cl)cc2)CC1c1ccco1 (stereo not drawn) | -1 | 5 | -2 | 9.9* | 1 | -4
OCCN1CCN(c2ncnc3c2sc2nc(N4CCOCC4)c4c(c23)CCC4)CC1 | 0 | -3 | -11 | 9.9* | -4 | 22
O=c1c(NCCc2ccccc2)c(-c2ccccc2)c1=O | -1 | -4 | -2 | 0 | -11 | -7
CCC(C)NS(=O)(=O)c1cc2c3c(c1)CCN3C(=O)CC2 (stereo not drawn) | -2 | -3 | -6 | -1 | -2 | -5
CCOC(=O)C(NC=O)(NC(C)(C)C)C(=O)OCC | 4.8* | 0 | -3 | -2 | -9 | -1
COc1ccc(C(=O)NCc2nnc(SCC(=O)N3CCCC3)o2)cc1OC | 1 | 3 | 6 | 0 | 0 | -7
O=C(CCCOc1ccccc1)Nc1ccc(Cl)cn1 | -3 | 1 | -4 | -1 | -4 | -9
O=C(CN1CCN(c2ccc(F)cc2)CC1)c1ccc(O)cc1O | -2 | -5 | -3 | 2 | 13 | -4
S=c1[nH]nc(-c2ccco2)n1-c1ccccc1Cl | -3 | -2 | -11 | 16* | -4 | -4
CC(Oc1ccc2c3c(c(=O)oc2c1)CCCC3)C(=O)NCc1ccccn1 (stereo not drawn) | 1 | -2 | 1 | 8.5* | 7 | -5
CN(C)CCCN1C(=O)c2oc3ccc(Cl)cc3c(=O)c2C1c1cccnc1 (stereo not drawn) | 6.4* | -1 | -7 | 1 | -10 | 1
O=S(=O)(c1ccc(Cl)cc1)N1CCC(N2CCCCCC2)CC1 | 5.7* | 0 | -2 | -2 | -2 | 2
SMILES | IMP-1 inh | MIN6 prolif | ATG4B inhibitor | VIM-2 inh | PvdQ inh | HKDC1 inhibitor
O=C(CCCn1c(=O)c2cccn2c2cccnc21)NCCc1ccc(Cl)cc1 | -2 | -4 | 0 | -2 | -7 | -3
COc1cc(C(=O)OCC(=O)NCC2CCCCC2)ccc1OCC(C)C | . | -1 | -2 | . | -11 | -5
COc1ccc(CC(=O)Oc2ccccc2[N+](=O)[O-])cc1 | 13* | -5 | -4 | 0 | -7 | -6
CCN(CC)CCCNC(=S)N(Cc1cccnc1)Cc1cc2cc(C)cc(C)c2[nH]c1=O | 1 | -3 | 0 | 12* | -4 | -11
O=C(NCCNC(=O)c1cc(OCC(F)(F)F)ccc1OCC(F)(F)F)Nc1cccc(C(F)(F)F)c1 | 7.0* | -6 | -5 | 1 | -8 | 1
CCc1cc(=O)oc2c(C)c(OCC(=O)NCCCN3CCOCC3)ccc12 | -4 | -1 | -1 | 7 | 2 | -3
NC(=O)NC(CC(=O)N1CCc2ccccc2C1)c1ccc(Cl)cc1 (stereo not drawn) | -2 | -1 | 8 | -3 | -13 | -5
CCC(=O)c1ccccc1OCCCCn1cncn1 | 8.4* | -3 | 5 | 0 | 5 | -8
CCCS(=O)(=O)N1CCCC(C(=O)NCC2CCCO2)C1 (stereo not drawn) | 4.9* | -3 | -3 | -4 | -13 | -6
Cn1c(OCc2cccnc2)nc2c1c(=O)n(Cc1ccccc1)c(=O)n2C | -2 | -1 | 6 | 8.7* | -14 | 3
CC[N+](C)(CC)CCOC(=O)C1c2ccccc2Oc2ccccc21 | . | -1 | -1 | . | -10 | -5
COc1ccc(-n2nnnc2SCC(=O)c2ccc(O)c(O)c2)cc1 | -3 | -3 | -10 | 7 | -10 | -3
Cc1cc(C)cc(NC(=O)[C@H](NC(=O)[C@@H]2Cc3ccccc3CN2)c2ccccc2)c1 | -1 | -7 | 11 | -5 | -5 | 4
Cc1c2cc(O)c(=O)cc-2oc2cc(O)c(O)cc12 | 6.5*! | -4 | i | -1 | -13 | 29
Cc1c(C)c2ccc(OC(C)C(=O)NCCCN3CCOCC3)c(C)c2oc1=O (stereo not drawn) | 1 | -1 | 0 | 8.6* | 3 | -4
O=C1N(c2ccccc2)C[C@@H]2C[C@@H](c3cc4ccccc4o3)N3CCC[C@@]123 | -1 | -5 | 16 | 0 | 42* | -5
Cc1ccc(S(=O)(=O)NC2c3cccc4cccc(c34)C2Sc2nncn2C)cc1 (stereo not drawn) | -3 | 3 | 14 | -3 | -6 | -14
Cc1cc2c(Nc3cccc(O)c3)ncnc2s1 | 2 | -1 | -2 | 1 | -4 | -2
CC(=O)OCCCN1C(=O)c2cccc3cc(Br)cc(c23)C1=O | 0 | 2 | . | 12* | . | .
Cc1cc(C)nc(Nc2n[nH]c(-c3ccc(N)cc3)n2)n1 | -5 | -4 | -11 | -1 | 6 | -2
Cc1ccc2occ(/C=N/NC(=O)c3ccncc3)c(=O)c2c1 | 6.4* | 3 | 9 | -4 | -10 | 2
O=C1C(Cc2c[nH]c3ccccc23)NC(=S)N1C1CCCCC1 (stereo not drawn) | -2 | -2 | 1 | -1 | 1 | -7
COc1cc(/C=N/n2c(-c3ccccc3)n[nH]c2=S)cc(OC)c1O | -3 | -2 | -2 | 1 | -1 | 3
c1ccc(-c2nn3c(-c4ccco4)nnc3s2)nc1 | -4 | -3 | 0 | 9.7* | -7 | 1
COc1ccccc1-c1nnc2sc(-c3ccc(N(C)C)cc3)nn12 | 15* | -4 | 0 | -4 | -18 | 8
Cc1ccc(-n2nnnc2SCC(=O)NC(C(=O)O)(c2ccccc2)c2ccccc2)cc1C | -1 | -1 | -4 | -1 | -4 | -14

From PubChem BioAssay
